Measurements as given in ChEMBL document CHEMBL1132573, “Novel antitumor 2-cyanoaziridine-1-carboxamides” (J Med Chem, 1999).

Columns and labels:
[1] = Number of colony forming cells of human lung tumor showing sensitivity among the 2 colony forming cells tested in vitro at compound concentration of 2.0 uM; format: functional
Outline: (§1)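 Fresh human tumor specimens from patients at the Arizona Cancer Center, run in the human tumor cloning (colony-forming) assay by a standard protocol. Read-out was [3H]thymine uptake by tumor-colony-forming cells.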

[2] = Number of colony forming cells of human ovary tumor showing sensitivity among the 10 colony forming cells tested in vitro at compound concentration of 0.2 uM; format: functional, Female gonad; outline: as §1
[3] = Number of colony forming cells of human ovary tumor showing sensitivity among the 11 colony forming cells tested in vitro at compound concentration of 2.0 uM; format: functional, Female gonad; outline: as §1
WiDr [4] = experiment: Inhibition of cell growth in drug resistant WiDr colon cell line; format: functional, cell-based; conditions: Homo sapiens
[5] = Number of colony forming cells of human sarcoma tumor showing sensitivity among the 8 colony forming cells tested in vitro at compound concentration of 2.0 uM; format: functional
Outline: (§2)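 Fresh human tumor specimens, obtained from patients at the Arizona Cancer Center, were tested as tumor-colony-forming cells in the human tumor cloning assay. Sensitivity was scored as a 50% or greater decrease in […] uptake by treated colony-forming cells relative to untreated control colony-forming cells. The value is the count of sensitive specimens among those tested.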

[6] = Number of colony forming cells of human stomach tumor showing sensitivity among the 1 colony forming cells tested in vitro at compound concentration of 2.0 uM; format: functional; outline: as §2
RPMI-8226 [7] = experiment: Inhibition of cell growth in drug sensitive 8226 myeloma cell line; format: functional, cell-based; conditions: Homo sapiens
L1210 [8] = experiment: Inhibition of cell growth in (L1210 leukemia) MDR cells determined by MTT assay; format: functional, cell-based; conditions: Mus musculus
[9] = Number of colony forming cells of human sarcoma tumor showing sensitivity among the 2 colony forming cells tested in vitro at compound concentration of 0.2 uM; format: functional; outline: as §2
[10] = Number of colony forming cells of human stomach tumor showing sensitivity among the 1 colony forming cells tested in vitro at compound concentration of 20 uM; format: functional; outline: as §2
MCF7 [11] = experiment: Inhibition of cell growth in drug sensitive MCF-7 breast cell line; format: functional, cell-based; conditions: Homo sapiens
[12] = Number of colony forming cells of human lung tumor showing sensitivity among the 2 colony forming cells tested in vitro at compound concentration of 0.2 uM; format: functional; outline: as §1
[13] = Number of colony forming cells of human lung tumor showing sensitivity among the 2 colony forming cells tested in vitro at compound concentration of 20 uM; format: functional; outline: as §1
Breast carcinoma cell [14] = experiment: Number of colony forming cells of human breast tumor showing sensitivity among the 4 colony forming cells tested in vitro at compound concentration of 20 uM; format: functional; outline: as §1
[15] = Number of colony forming cells of human gynecologic tumor showing sensitivity among the 4 colony forming cells tested in vitro at compound concentration of 20 uM; format: functional; outline: as §1
WiDr [16] = experiment: Inhibition of cell growth in drug sensitive WiDr colon cell line; format: functional, cell-based; conditions: Homo sapiens
[17] = Number of colony forming cells of human gynecologic tumor showing sensitivity among the 4 colony forming cells tested in vitro at compound concentration of 0.2 uM; format: functional; outline: as §1
[18] = Number of colony forming cells of human sarcoma tumor showing sensitivity among the 8 colony forming cells tested in vitro at compound concentration of 20 uM; format: functional; outline: as §2
MCF7 [19] = experiment: Inhibition of cell growth in (MCF7 breast) dox cell line; format: functional, cell-based; conditions: Homo sapiens
[20] = Number of colony forming cells of human melanoma tumor showing sensitivity among the 10 colony forming cells tested in vitro at compound concentration of 20 uM; format: functional; outline: as §1
[21] = Number of colony forming cells of human myeloma tumor showing sensitivity among the 2 colony forming cells tested in vitro at compound concentration of 20 uM; format: functional; outline: as §1
A-375 = experiment: Inhibition of cell growth in (A375) melan cell line; format: functional, cell-based; conditions: Homo sapiens
[22] = Number of colony forming cells of human myeloma tumor showing sensitivity among the 2 colony forming cells tested in vitro at compound concentration of 2.0 uM; format: functional; outline: as §1
L1210 [23] = experiment: Inhibition of cell growth in drug sensitive L1210 leukemia cell line determined by MTT assay; format: functional, cell-based; conditions: Mus musculus
Breast carcinoma cell [24] = experiment: Number of colony forming cells of human breast tumor showing sensitivity among the 4 colony forming cells tested in vitro at compound concentration of 2.0 uM; format: functional; outline: as §1
[25] = Number of colony forming cells of human stomach tumor showing sensitivity among the 1 colony forming cells tested in vitro at compound concentration of 0.2 uM; format: functional; outline: as §2
Breast carcinoma cell [26] = experiment: Number of colony forming cells of human breast tumor showing sensitivity among the 4 colony forming cells tested in vitro at compound concentration of 0.2 uM; format: functional; outline: as §1
[27] = Number of colony forming cells of human melanoma tumor showing sensitivity among the 5 colony forming cells tested in vitro at compound concentration of 0.2 uM; format: functional; outline: as §1
MCF7 [28] = experiment: Inhibition of cell growth in (MCF7 breast) mitox cell line; format: functional, cell-based; conditions: Homo sapiens
[29] = Number of colony forming cells of human ovary tumor showing sensitivity among the 10 colony forming cells tested in vitro at compound concentration of 20 uM; format: functional, Female gonad; outline: as §1
[30] = Number of colony forming cells of human myeloma tumor showing sensitivity among the 2 colony forming cells tested in vitro at compound concentration of 0.2 uM; format: functional; outline: as §1
[31] = Number of colony forming cells of human gynecologic tumor showing sensitivity among the 4 colony forming cells tested in vitro at compound concentration of 2.0 uM; format: functional; outline: as §1
RPMI-8226 [32] = experiment: Inhibition of cell growth in drug resistant 8226 myeloma cell line; format: functional, cell-based; conditions: Homo sapiens
[33] = Number of colony forming cells of human melanoma tumor showing sensitivity among the 10 colony forming cells tested in vitro at compound concentration of 2.0 uM; format: functional; outline: as §1
A549 = experiment: Inhibition of cell growth in (A-549) lung cell line; format: functional, cell-based; conditions: Homo sapiens
OVCAR-3 = experiment: Inhibition of cell growth in (OVCAR-3) ovarian cell line; format: functional, cell-based; conditions: Homo sapiens
L1210 [34] = experiment: Cytotoxicity was measured as 50% inhibition of cell growth in drug sensitive L1210 leukemia cell line and is determined by MTT assay; format: functional, cell-based, Homo sapiens; conditions: Mus musculus
MCF7 [35] = experiment: Cytotoxicity was measured as 50% inhibition of cell growth in drug sensitive MCF-7 breast cell line; format: functional, cell-based, Mus musculus; conditions: Homo sapiens

N#CC1CN1C(=O)Nc1ccccc1 (stereo not drawn)
Sensitivity [1]: 1 | Sensitivity [2]: 3 | Sensitivity [3]: 10 | IC50 (WiDr [4]): 12 µM | Sensitivity [5]: 4 | Sensitivity [6]: 1 | IC50 (RPMI-8226 [7]): 5.3 µM | IC50 (L1210 [8]): 11 µM | Sensitivity [9]: 2 | Sensitivity [10]: 1 | IC50 (MCF7 [11]): 2.9 µM | Sensitivity [12]: 0 | Sensitivity [13]: 2 | Sensitivity (Breast carcinoma cell [14]): 3 | Sensitivity [15]: 3 | IC50 (WiDr [16]): 5 µM | Sensitivity [17]: 0 | Sensitivity [18]: 5 | IC50 (MCF7 [19]): 2.6 µM | Sensitivity [20]: 10 | Sensitivity [21]: 2 | IC50 (A-375): 11 µM | Sensitivity [22]: 2 | IC50 (L1210 [23]): 1.2 µM | Sensitivity (Breast carcinoma cell [24]): 2 | Sensitivity [25]: 1 | Sensitivity (Breast carcinoma cell [26]): 2 | Sensitivity [27]: 3 | IC50 (MCF7 [28]): 4.3 µM | Sensitivity [29]: 10 | Sensitivity [30]: 2 | Sensitivity [31]: 2 | IC50 (RPMI-8226 [32]): 8 µM | Sensitivity [33]: 8 | IC50 (A549): 9 µM | IC50 (OVCAR-3): 6.8 µM

N#CC1CN1C(N)=O (stereo not drawn)
IC50 (L1210 [8]): > 90 µM | IC50 (MCF7 [11]): > 54 µM | IC50 (MCF7 [19]): > 54 µM | IC50 (A-375): > 90 µM | IC50 (L1210 [23]): > 90 µM | IC50 (MCF7 [28]): > 54 µM | IC50 (OVCAR-3): > 90 µM

CC(C)(C)NC(=O)N1CC1C#N (stereo not drawn)
IC50 (WiDr [4]): > 300 µM | IC50 (RPMI-8226 [7]): 120 µM | IC50 (L1210 [8]): 457 µM | IC50 (MCF7 [11]): > 300 µM | IC50 (WiDr [16]): 180 µM | IC50 (MCF7 [19]): 190 µM | IC50 (A-375): 418 µM | IC50 (L1210 [23]): 132 µM | IC50 (MCF7 [28]): 120 µM | IC50 (RPMI-8226 [32]): 216 µM | IC50 (A549): 180 µM | IC50 (OVCAR-3): 186 µM

N#CC1CN1C(=O)Nc1ccc(S(N)(=O)=O)cc1 (stereo not drawn)
IC50 (WiDr [4]): > 38 µM | IC50 (RPMI-8226 [7]): > 38 µM | IC50 (L1210 [8]): > 38 µM | IC50 (MCF7 [11]): > 15 µM | IC50 (WiDr [16]): > 38 µM | IC50 (MCF7 [19]): > 15 µM | IC50 (A-375): 188 µM | IC50 (L1210 [23]): > 38 µM | IC50 (MCF7 [28]): > 15 µM | IC50 (RPMI-8226 [32]): > 38 µM | IC50 (A549): > 38 µM | IC50 (OVCAR-3): 188 µM

N#CC1CN1C(=O)Nc1ccc([N+](=O)[O-])cc1 (stereo not drawn)
IC50 (WiDr [4]): 3.7 µM | IC50 (RPMI-8226 [7]): 9.1 µM | IC50 (L1210 [8]): 2.6 µM | IC50 (MCF7 [11]): 3 µM | IC50 (WiDr [16]): 4.3 µM | IC50 (MCF7 [19]): 3 µM | IC50 (A-375): 3.9 µM | IC50 (L1210 [23]): 2.6 µM | IC50 (MCF7 [28]): 3 µM | IC50 (RPMI-8226 [32]): 8.6 µM | IC50 (A549): 3.9 µM | IC50 (OVCAR-3): 6.5 µM

N#CC1CN1C(=O)Nc1cccc2ccccc12 (stereo not drawn)
IC50 (WiDr [4]): 2.5 µM | IC50 (RPMI-8226 [7]): 8 µM | IC50 (L1210 [8]): 2.5 µM | IC50 (MCF7 [11]): 2 µM | IC50 (WiDr [16]): 2.4 µM | IC50 (MCF7 [19]): 1.7 µM | IC50 (A-375): 4.2 µM | IC50 (L1210 [23]): 7.2 µM | IC50 (MCF7 [28]): 2 µM | IC50 (RPMI-8226 [32]): 8.9 µM | IC50 (A549): 2.5 µM | IC50 (OVCAR-3): 5.9 µM

N#CC1CN1C(=O)NCc1ccccc1 (stereo not drawn)
IC50 (WiDr [4]): 10 µM | IC50 (RPMI-8226 [7]): 9 µM | IC50 (L1210 [8]): 10 µM | IC50 (MCF7 [11]): 7.4 µM | IC50 (WiDr [16]): 5.3 µM | IC50 (MCF7 [19]): 6 µM | IC50 (A-375): 11 µM | IC50 (L1210 [23]): 3.8 µM | IC50 (MCF7 [28]): 3.4 µM | IC50 (RPMI-8226 [32]): 11 µM | IC50 (A549): 7.4 µM | IC50 (OVCAR-3): 5 µM

CCOC(=O)CNC(=O)N1CC1C#N (stereo not drawn)
IC50 (WiDr [4]): 33 µM | IC50 (RPMI-8226 [7]): 25 µM | IC50 (L1210 [8]): 13 µM | IC50 (WiDr [16]): 31 µM | IC50 (L1210 [34]): 13 µM | IC50 (MCF7 [35]): 15 µM | IC50 (MCF7 [19]): 17 µM | IC50 (A-375): 51 µM | IC50 (MCF7 [28]): 11 µM | IC50 (RPMI-8226 [32]): 30 µM | IC50 (A549): 24 µM

N#CC1CN1C(=O)Nc1ccc(Cl)cc1Cl (stereo not drawn)
IC50 (WiDr [4]): 1.9 µM | IC50 (RPMI-8226 [7]): 4.7 µM | IC50 (L1210 [8]): 33 µM | IC50 (MCF7 [11]): 0.9 µM | IC50 (WiDr [16]): 2.2 µM | IC50 (MCF7 [19]): 1.1 µM | IC50 (A-375): > 39 µM | IC50 (L1210 [23]): 207 µM | IC50 (MCF7 [28]): 0.35 µM | IC50 (RPMI-8226 [32]): 9.4 µM | IC50 (A549): 2.5 µM | IC50 (OVCAR-3): 35 µM

N#CC1CN1C(=O)Nc1ccc(Cl)c(Cl)c1 (stereo not drawn)
IC50 (WiDr [4]): 14 µM | IC50 (RPMI-8226 [7]): 1.1 µM | IC50 (L1210 [8]): 7.2 µM | IC50 (MCF7 [11]): 4.6 µM | IC50 (WiDr [16]): 7 µM | IC50 (MCF7 [19]): 7.2 µM | IC50 (A-375): 5.9 µM | IC50 (L1210 [23]): 2.6 µM | IC50 (MCF7 [28]): 4.4 µM | IC50 (RPMI-8226 [32]): 2.7 µM | IC50 (A549): 7.5 µM | IC50 (OVCAR-3): 5.6 µM
